ChEMBL document CHEMBL1147862, “Studies on synthesis and pharmacological activities of 3,6-disubstituted-1,2,4-triazolo[3,4-b]-1,3,4-thiadiazoles and their dihydro analogues” (2007)

Assays:
Format in all cases: functional
Mus musculus [1] = experiment: Analgesic activity in Swiss mouse assessed as increase in reaction time at 20 mg/kg, po after 30 mins by Eddy's hot plate technique
How it was run: (§1)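 Swiss mice of either sex, 25–35 g, placed one at a time on a hot plate held at 55 °C. End point is paw licking or jumping, whichever comes first, with a 15 s cut-off to avoid paw injury. Reaction time is recorded and reported as percent increase in reaction time.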

Mus musculus [2] = experiment: Analgesic activity in Swiss mouse assessed as increase in reaction time at 20 mg/kg, po after 60 mins by Eddy's hot plate technique; how it was run: as §1
Mus musculus [3] = experiment: Analgesic activity in Swiss mouse assessed as increase in reaction time at 20 mg/kg, po after 90 mins by Eddy's hot plate technique; how it was run: as §1
Candida albicans [4] = experiment: Antifungal activity against Candida albicans at 10 ug/ml by paper disc method; conditions: read-out: IZ
Candida albicans [5] = experiment: Antifungal activity against Candida albicans at 20 ug/ml by paper disc method; conditions: read-out: IZ
Candida albicans [6] = experiment: Antifungal activity against Candida albicans at 30 ug/ml by paper disc method; conditions: read-out: IZ
Aspergillus niger [7] = experiment: Antifungal activity against Aspergillus niger at 10 ug/ml by paper disc method; conditions: read-out: IZ
Aspergillus niger [8] = experiment: Antifungal activity against Aspergillus niger at 20 ug/ml by paper disc method; conditions: read-out: IZ
Aspergillus niger [9] = experiment: Antifungal activity against Aspergillus niger at 30 ug/ml by paper disc method; conditions: read-out: IZ
Escherichia coli [10] = experiment: Antibacterial activity against Escherichia coli at 10 ug/ml by agar plate diffusion technique; conditions: read-out: IZ
Escherichia coli [11] = experiment: Antibacterial activity against Escherichia coli at 20 ug/ml by agar plate diffusion technique; conditions: read-out: IZ
Escherichia coli [12] = experiment: Antibacterial activity against Escherichia coli at 30 ug/ml by agar plate diffusion technique; conditions: read-out: IZ
Pseudomonas aeruginosa [13] = experiment: Antibacterial activity against Pseudomonas aeruginosa at 10 ug/ml by agar plate diffusion technique; conditions: read-out: IZ
Pseudomonas aeruginosa [14] = experiment: Antibacterial activity against Pseudomonas aeruginosa at 20 ug/ml by agar plate diffusion technique; conditions: read-out: IZ
Pseudomonas aeruginosa [15] = experiment: Antibacterial activity against Pseudomonas aeruginosa at 30 ug/ml by agar plate diffusion technique; conditions: read-out: IZ
Bacillus subtilis [16] = experiment: Antibacterial activity against Bacillus subtilis at 10 ug/ml by agar plate diffusion technique; conditions: read-out: IZ
Bacillus subtilis [17] = experiment: Antibacterial activity against Bacillus subtilis at 20 ug/ml by agar plate diffusion technique; conditions: read-out: IZ
Bacillus subtilis [18] = experiment: Antibacterial activity against Bacillus subtilis at 30 ug/ml by agar plate diffusion technique; conditions: read-out: IZ
Staphylococcus aureus [19] = experiment: Antibacterial activity against Staphylococcus aureus at 10 ug/ml by agar plate diffusion technique; conditions: read-out: IZ
Staphylococcus aureus [20] = experiment: Antibacterial activity against Staphylococcus aureus at 20 ug/ml by agar plate diffusion technique; conditions: read-out: IZ
Staphylococcus aureus [21] = experiment: Antibacterial activity against Staphylococcus aureus at 30 ug/ml by agar plate diffusion technique; conditions: read-out: IZ
Rattus norvegicus [22] = experiment: Antiinflammatory activity in Wistar Albino rat assessed as inhibition of carrageenan-induced paw oedema at 20 mg/kg after 1 hr relative to control
How it was run: (§2)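 Wistar albino rats, 150–200 g, six per group, dosed orally with a 20 mg/kg suspension; control gets 0.1 ml 1% gum acacia. After 30 min, 0.1 ml 1% carrageenan in saline is injected subplantar into the right hind paw. Paw volume is read by plethysmograph at 0–4 h. Inhibition = 100(1 − Vtest/Vcontrol) on mean volume increase.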

Rattus norvegicus [23] = experiment: Antiinflammatory activity in Wistar Albino rat assessed as inhibition of carrageenan-induced paw oedema at 20 mg/kg after 2 hrs relative to control; how it was run: as §2
Rattus norvegicus [24] = experiment: Antiinflammatory activity in Wistar Albino rat assessed as inhibition of carrageenan-induced paw oedema at 20 mg/kg after 3 hrs relative to control; how it was run: as §2
Rattus norvegicus [25] = experiment: Antiinflammatory activity in Wistar Albino rat assessed as inhibition of carrageenan-induced paw oedema at 20 mg/kg after 4 hrs relative to control; how it was run: as §2

| Structure (SMILES) | Activity (Mus musculus [1]) [%] | Activity (Mus musculus [2]) [%] | Activity (Mus musculus [3]) [%] | zone of inhibition at 10 µg/mL (Candida albicans [4]) [mm] | zone of inhibition at 20 µg/mL (Candida albicans [5]) [mm] | zone of inhibition at 30 µg/mL (Candida albicans [6]) [mm] | zone of inhibition at 10 µg/mL (Aspergillus niger [7]) [mm] | zone of inhibition at 20 µg/mL (Aspergillus niger [8]) [mm] | zone of inhibition at 30 µg/mL (Aspergillus niger [9]) [mm] | zone of inhibition at 10 µg/mL (Escherichia coli [10]) [mm] | zone of inhibition at 20 µg/mL (Escherichia coli [11]) [mm] | zone of inhibition at 30 µg/mL (Escherichia coli [12]) [mm] | zone of inhibition at 10 µg/mL (Pseudomonas aeruginosa [13]) [mm] | zone of inhibition at 20 µg/mL (Pseudomonas aeruginosa [14]) [mm] | zone of inhibition at 30 µg/mL (Pseudomonas aeruginosa [15]) [mm] | zone of inhibition at 10 µg/mL (Bacillus subtilis [16]) [mm] | zone of inhibition at 20 µg/mL (Bacillus subtilis [17]) [mm] | zone of inhibition at 30 µg/mL (Bacillus subtilis [18]) [mm] | zone of inhibition at 10 µg/mL (Staphylococcus aureus [19]) [mm] | zone of inhibition at 20 µg/mL (Staphylococcus aureus [20]) [mm] | further results |
| --- | --- | --- | --- | --- | --- | --- | --- | --- | --- | --- | --- | --- | --- | --- | --- | --- | --- | --- | --- | --- | --- |
| COc1ccc(Cl)c(-c2nnc3sc(-c4cc(C)nc5ccccc45)nn23)c1 | 7.6 | 12.65 | 21.06 | 6.18 | 13.8 | 18.8 | 5.62 | 12.6 | 18.5 | 5.16 | 9.12 | 16.7 | 5.31 | 10.3 | 16.1 | 7.06 | 11.1 | 16.4 | 6.89 | 12.1 | zone of inhibition at 30 µg/mL (Staphylococcus aureus [21]): 16.1 mm; inhibition in vivo at 20 mg/kg (Rattus norvegicus [22]): 8.68%; inhibition in vivo at 20 mg/kg (Rattus norvegicus [23]): 20.2%; inhibition in vivo at 20 mg/kg (Rattus norvegicus [24]): 24.1%; inhibition in vivo at 20 mg/kg (Rattus norvegicus [25]): 27.4% |
| Cc1occc1-c1nnc2n1NC(c1ccc([N+](=O)[O-])o1)S2 (stereo not given) | 5.34 | 15.68 | 26.85 | 5.89 | 11.1 | 15.8 | 5.48 | 10.4 | 15.3 | 5.78 | 11 | 16.9 | 6.12 | 11.8 | 17.1 | 6.25 | 11.5 | 17.2 | 6.11 | 11.5 | zone of inhibition at 30 µg/mL (Staphylococcus aureus [21]): 17.5 mm; inhibition in vivo at 20 mg/kg (Rattus norvegicus [22]): 15.6%; inhibition in vivo at 20 mg/kg (Rattus norvegicus [23]): 18.1%; inhibition in vivo at 20 mg/kg (Rattus norvegicus [24]): 22.8%; inhibition in vivo at 20 mg/kg (Rattus norvegicus [25]): 24.9% |
| COc1ccc(Cl)c(-c2nnc3sc(Cc4c[nH]c5ccccc45)nn23)c1 | 19.48 | 28.32 | 34.24 | 5.86 | 9.48 | 12.5 | 5.1 | 10.1 | 12.9 | 4.78 | 8.12 | 12.4 | 4.12 | 8.16 | 12.2 | 4.33 | 7.6 | 12.3 | 4.8 | 7.59 | zone of inhibition at 30 µg/mL (Staphylococcus aureus [21]): 12.6 mm; inhibition in vivo at 20 mg/kg (Rattus norvegicus [22]): 8.8%; inhibition in vivo at 20 mg/kg (Rattus norvegicus [23]): 16.5%; inhibition in vivo at 20 mg/kg (Rattus norvegicus [24]): 21.4%; inhibition in vivo at 20 mg/kg (Rattus norvegicus [25]): 34.7% |
| COc1ccc(Cl)c(-c2nnc3sc(-c4ccnc(Cl)c4)nn23)c1 | 7.14 | 17.45 | 23 | 7.14 | 13.7 | 19.3 | 6.64 | 11.8 | 18.4 | 6.39 | 12.2 | 19.2 | 7.02 | 12.5 | 19.1 | 7.12 | 13.8 | 18.6 | 6.98 | 13.7 | zone of inhibition at 30 µg/mL (Staphylococcus aureus [21]): 18.6 mm; inhibition in vivo at 20 mg/kg (Rattus norvegicus [22]): 14.4%; inhibition in vivo at 20 mg/kg (Rattus norvegicus [23]): 20.1%; inhibition in vivo at 20 mg/kg (Rattus norvegicus [24]): 23.5%; inhibition in vivo at 20 mg/kg (Rattus norvegicus [25]): 27.2% |
| Cc1occc1-c1nnc2sc(Cc3c[nH]c4ccccc34)nn12 | 6.66 | 22.22 | 35.33 | 5.38 | 9.3 | 12.7 | 5.6 | 8.74 | 13.2 | 5.78 | 9.18 | 13.6 | 4.85 | 8.9 | 13.5 | 5.67 | 8.75 | 13.8 | 5.12 | 8.19 | zone of inhibition at 30 µg/mL (Staphylococcus aureus [21]): 13.5 mm; inhibition in vivo at 20 mg/kg (Rattus norvegicus [22]): 16%; inhibition in vivo at 20 mg/kg (Rattus norvegicus [23]): 21.5%; inhibition in vivo at 20 mg/kg (Rattus norvegicus [24]): 26.5%; inhibition in vivo at 20 mg/kg (Rattus norvegicus [25]): 30% |
| Cc1cc(-c2nn3c(-c4ccoc4C)nnc3s2)c2ccccc2n1 | 6.04 | 11.35 | 20.34 | 5.84 | 12.6 | 19 | 6 | 13.5 | 17.4 | 6.28 | 10.5 | 17 | 6 | 11.8 | 16.8 | 7.38 | 12.5 | 17.1 | 7.1 | 13.7 | zone of inhibition at 30 µg/mL (Staphylococcus aureus [21]): 17.9 mm; inhibition in vivo at 20 mg/kg (Rattus norvegicus [22]): 7.23%; inhibition in vivo at 20 mg/kg (Rattus norvegicus [23]): 13.4%; inhibition in vivo at 20 mg/kg (Rattus norvegicus [24]): 18.6%; inhibition in vivo at 20 mg/kg (Rattus norvegicus [25]): 26.3% |
| COc1ccc(Cl)c(-c2nnc3n2NC(c2ccc([N+](=O)[O-])o2)S3)c1 (stereo not given) | 5.71 | 14.1 | 23.45 | 5.58 | 11.3 | 15.2 | 5.32 | 9.72 | 14.5 | 5.21 | 10.1 | 15.1 | 4.88 | 7.36 | 13.2 | 5.12 | 8.71 | 13.6 | 5.2 | 8.82 | zone of inhibition at 30 µg/mL (Staphylococcus aureus [21]): 14.2 mm; inhibition in vivo at 20 mg/kg (Rattus norvegicus [22]): 15.6%; inhibition in vivo at 20 mg/kg (Rattus norvegicus [23]): 18.5%; inhibition in vivo at 20 mg/kg (Rattus norvegicus [24]): 21.7%; inhibition in vivo at 20 mg/kg (Rattus norvegicus [25]): 24.2% |
| COc1ccc(Cc2nnc3n2NC(c2ccco2)S3)cc1OC (stereo not given) | 5.36 | 17.26 | 25.11 | 5.48 | 10.4 | 14.7 | 4.8 | 6.96 | 12.3 | 4.29 | 7.49 | 14.2 | 3.73 | 7.11 | 12.7 | 3.8 | 6.65 | 12.2 | 3.7 | 7.31 | zone of inhibition at 30 µg/mL (Staphylococcus aureus [21]): 11.8 mm; inhibition in vivo at 20 mg/kg (Rattus norvegicus [22]): 12%; inhibition in vivo at 20 mg/kg (Rattus norvegicus [23]): 17.5%; inhibition in vivo at 20 mg/kg (Rattus norvegicus [24]): 21.1%; inhibition in vivo at 20 mg/kg (Rattus norvegicus [25]): 24.6% |
